Active and inactive are the calls of the source. Unless noted, no cut-off for these calls is given here.
Tests used:
[1] = test system: U-937; assay: Induction of granulocytic differentiation in human U937 cells assessed as CD11c expression at 0.5 uM after 30 hrs; format: functional
Summary of the method: (§1)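 U937 cells treated for 30 h, then stained with PE-conjugated CD11c (PE mouse IgG1 as control) for 30 min at 4 °C in the dark and resuspended in PBS with PI (0.25 µg/mL). Read-out is percent CD11c-positive/PI-negative cells, with dead PI-positive cells excluded. Coloured compounds limited the top dose to 5 µM or lower.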

[2] = molecular target: RmtA (Emericella nidulans, UniProt Q5VLE3); assay: Inhibition of Aspergillus nidulans RmtA
RmtA, sequence (Q5VLE3 whole entry, the tested form may be a part): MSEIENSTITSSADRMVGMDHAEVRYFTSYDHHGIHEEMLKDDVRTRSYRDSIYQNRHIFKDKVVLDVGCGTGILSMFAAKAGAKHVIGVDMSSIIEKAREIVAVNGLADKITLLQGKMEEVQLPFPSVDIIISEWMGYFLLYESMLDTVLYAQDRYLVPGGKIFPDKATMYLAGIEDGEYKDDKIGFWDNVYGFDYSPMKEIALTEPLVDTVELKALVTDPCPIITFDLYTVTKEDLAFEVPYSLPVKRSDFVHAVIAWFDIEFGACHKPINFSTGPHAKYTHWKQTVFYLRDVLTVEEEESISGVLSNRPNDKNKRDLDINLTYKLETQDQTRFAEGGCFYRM
Summary of the method: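 Enzyme was GST-RmtA fusion expressed in E. coli BL21 and glutathione-affinity purified (500 ng), preincubated with compound for 15 min at room temperature. Then 20 µg chicken erythrocyte core histones and 0.55 µCi [3H]AdoMet were added, 30 min at 30 °C. Stopped with 25% TCA, filtered, counted by liquid scintillation.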

[3] = molecular target: Protein arginine N-methyltransferase 1 (Homo sapiens) (UniProt Q99873); assay: Inhibition of human recombinant PRMT1 assessed as histone H4 methylation at 50 uM
Protein arginine N-methyltransferase 1 (Homo sapiens), sequence (Q99873 whole entry, looked up): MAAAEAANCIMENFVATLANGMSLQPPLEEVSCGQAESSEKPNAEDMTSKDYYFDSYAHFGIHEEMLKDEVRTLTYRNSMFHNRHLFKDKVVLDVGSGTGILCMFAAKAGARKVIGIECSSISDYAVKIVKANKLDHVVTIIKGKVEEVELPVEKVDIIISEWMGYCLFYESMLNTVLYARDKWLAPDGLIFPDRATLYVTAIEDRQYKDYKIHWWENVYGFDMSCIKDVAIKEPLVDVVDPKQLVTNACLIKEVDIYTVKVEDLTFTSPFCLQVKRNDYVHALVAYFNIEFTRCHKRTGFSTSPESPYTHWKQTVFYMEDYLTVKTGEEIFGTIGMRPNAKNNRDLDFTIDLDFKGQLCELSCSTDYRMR

[4] = test system: U-937; assay: Inhibition of human p300/CBP in U937 cells at 50 uM assessed as histone H3 acetylation; format: cell-based
Summary of the method: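 Source was U937 nuclear extract (10 µg per assay) as p300/CBP HAT, with histone H3 substrate and compound at 50 µM or DMSO control for 90 min. Acetyl-H3 detected by indirect ELISA, quantified against acetylated H3 peptide standard curves, […].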

[5] = molecular target: Protein arginine N-methyltransferase 1 (Homo sapiens) (UniProt Q99873); assay: Inhibition of human recombinant PRMT1 assessed as nuclear ribonucleoprotein Npl3p methylation at 100 uM
Summary of the method: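 Recombinant enzymes (0.2 µg) with substrate (0.5 µg: Npl3p for PRMT1, PABP1 for CARM1, histone H3 for SET7), 0.5 µM [3H]AdoMet and 100 µM compound in PBS pH 7.4 with 3.3% v/v DMSO, 90 min at 30 °C. Products separated by 10% SDS-PAGE, transferred to PVDF, detected by fluorography on film overnight.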

[6] = test system: U-937; assay: Cell cycle arrest in human U937 cells assessed as accumulation at S phase at 25 uM after 30 hrs; format: functional, cell-based
Summary of the method: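 U937 cells in RPMI with 10% fetal calf serum, HEPES and glutamine, kept at 200000 cells/mL; treated at 25 µM for 30 h, then the distribution across cell cycle phases was analysed.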

[7] = molecular target: T1, NAD-dependent protein deacetylase sirtuin-1 (Homo sapiens) (UniProt Q96EB6); assay: Inhibition of human SIRT1 at 25 uM
T1 sequence (whole entry): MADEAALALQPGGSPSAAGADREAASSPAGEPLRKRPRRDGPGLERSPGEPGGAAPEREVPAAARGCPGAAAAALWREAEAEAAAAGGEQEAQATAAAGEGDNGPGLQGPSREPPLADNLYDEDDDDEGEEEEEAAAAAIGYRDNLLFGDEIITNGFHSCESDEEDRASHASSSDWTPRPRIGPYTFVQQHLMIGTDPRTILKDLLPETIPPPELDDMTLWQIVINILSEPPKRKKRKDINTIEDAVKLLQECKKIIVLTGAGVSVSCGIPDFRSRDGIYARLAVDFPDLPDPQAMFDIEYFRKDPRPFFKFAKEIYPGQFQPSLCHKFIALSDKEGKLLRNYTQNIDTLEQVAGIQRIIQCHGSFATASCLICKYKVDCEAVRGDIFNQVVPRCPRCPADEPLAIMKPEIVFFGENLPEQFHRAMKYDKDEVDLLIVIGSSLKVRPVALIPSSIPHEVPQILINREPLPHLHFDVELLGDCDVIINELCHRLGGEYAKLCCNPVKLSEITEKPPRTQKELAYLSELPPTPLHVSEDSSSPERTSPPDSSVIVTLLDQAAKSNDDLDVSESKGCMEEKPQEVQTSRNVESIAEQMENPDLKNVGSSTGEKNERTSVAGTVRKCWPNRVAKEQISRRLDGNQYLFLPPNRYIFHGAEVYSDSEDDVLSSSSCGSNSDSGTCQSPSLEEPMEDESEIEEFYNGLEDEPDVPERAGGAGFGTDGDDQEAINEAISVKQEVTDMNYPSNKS
Summary of the method: (§2)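 Fluorescent two-stage assay. SIRT1 (1 U/well) or SIRT2 (5 U/well) with Fluor de Lys-SIRT1/2 substrate, NAD+ and compound at 25 µM, 37 °C for 2 h. Developer II containing nicotinamide then stopped the reaction and generated signal, read at ex 360/em 460 nm.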

[8] = molecular target: T2, NAD-dependent protein deacetylase sirtuin-2 (Homo sapiens) (UniProt Q8IXJ6); assay: Inhibition of human SIRT2 at 25 uM; summary of the method: as §2
T2 sequence (whole entry): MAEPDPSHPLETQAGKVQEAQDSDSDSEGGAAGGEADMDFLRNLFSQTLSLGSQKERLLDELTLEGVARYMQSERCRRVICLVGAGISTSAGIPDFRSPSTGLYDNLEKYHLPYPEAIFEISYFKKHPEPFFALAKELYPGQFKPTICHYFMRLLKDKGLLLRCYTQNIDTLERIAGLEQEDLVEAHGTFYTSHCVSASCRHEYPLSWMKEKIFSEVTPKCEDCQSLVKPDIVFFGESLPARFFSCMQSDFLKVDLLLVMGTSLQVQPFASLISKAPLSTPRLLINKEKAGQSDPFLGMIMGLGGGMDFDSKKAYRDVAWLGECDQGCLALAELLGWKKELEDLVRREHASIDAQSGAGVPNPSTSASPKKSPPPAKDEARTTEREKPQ

[9] = test system: U-937; assay: Induction of apoptosis in human U937 cells at 25 uM after 30 hrs; format: functional
Summary of the method: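 Apoptosis read as caspase 3 activation by FACS, in U937 cells (RPMI, 10% fetal calf serum, 200000 cells/mL) exposed to 25 µM for 30 h.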

[10] = test system: U-937; assay: Inhibition of histone H3R17 methylation in human U937 cells at 50 uM after 24 hrs; format: functional, cell-based
Summary of the method: (§3)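 U937 cells treated at 50 µM for 24 h. Histones extracted with Triton buffer, then 0.2 M HCl overnight at 4 °C. 3–10 µg run on 15% SDS-PAGE and immunoblotted with anti-monomethyl-H3K4, monomethyl-H4R3 or dimethyl-H3R17 (1:500, overnight 4 °C), ECL detection. Loading controls: total H4 (H3K4), Ponceau Red (Arg marks).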

[11] = test system: U-937; assay: Inhibition of histone H4R3 methylation in human U937 cells at 50 uM after 24 hrs; format: functional, cell-based; summary of the method: as §3
[12] = test system: U-937; assay: Inhibition of histone H3K4 methylation in human U937 cells at 50 uM after 24 hrs; format: functional, cell-based; summary of the method: as §3
[13] = test system: U-937; assay: Induction of granulocytic differentiation in human U937 cells assessed as CD11c expression at 5 uM after 30 hrs; format: functional; summary of the method: as §1

IC50 [2]: 29 µM
inhibition [3]: 91%
Activity [5]: Active
inhibition [7]: 62%
inhibition [8]: 67%
Compound: O=C1/C(=C/c2cc(Br)c(O)c(Br)c2)COC/C1=C\c1cc(Br)c(O)c(Br)c1
Activity [1]: 59%
inhibition [4]: 61%
Activity [6]: Active
Activity [9]: 27.9%
Activity [10]: Active
Activity [11]: Active
Activity [12]: Active
Activity [13]: 96.1%
